# Source: ChEMBL document CHEMBL1124464, “Peripherally acting enkephalin analogues. 2. Polar tri- and tetrapeptides” (1989)
# Tests used:
# Type in all cases: functional
# Mus musculus [1] = assay: Antinociceptive activity of perorally administered compound (20 mg) in phenyl-p-benzoquinone induced writhing mice
# Outline: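 Female CD1 mice (Charles River), groups of five to six, dosed orally by blunt intragastric needle (10 mL kg-1) 30 min before ip PBQ at 2.5 mg kg-1. Abdominal constrictions/hind-limb extensions were counted over 2.5 min starting 10 min after PBQ. ED50 is the dose halving writhes versus vehicle, estimated by linear regression.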
# Mus musculus [2] = assay: Antinociceptive activity of subcutaneously administered compound (1 mg) in phenyl-p-benzoquinone induced writhing mice
# Outline: (§1)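 Female CD1 mice (Charles River), groups of five to six, given vehicle or drug sc (10 mL kg-1) 30 min before ip phenyl-p-benzoquinone at 2.5 mg kg-1 (10 mL kg-1). Writhes were counted for 2.5 min from 10 min post-irritant. ED50, the dose giving a 50% reduction in writhes relative to vehicle, was obtained by linear regression.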
# Cavia porcellus [3] = assay: Inhibition of electrically induced contractions on the guinea pig ileum at […] after dosing.
# Outline: (§2)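 Guinea pig ileum contractions evoked by coaxial stimulation at 0.1 Hz, 0.5-ms pulses, supramaximal voltage, recorded isometrically; dose-response curves built with 15-min washout between doses.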
# Cavia porcellus [4] = species: Cavia porcellus; assay: Inhibition of electrically induced contractions on the guinea pig ileum; settings: read-out: ED50 (the source's name); outline: as §2
# Mus musculus [5] = assay: Antinociceptive activity of subcutaneously administered compound (3 mg) in acetic acid (AA) induced writhing mice
# Outline: (§3)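 Male TFW mice, groups of five to six, given drug subcutaneously (10 mL kg-1), then ip acetic acid 0.6% at 25 mL kg-1. Writhes counted for 5 min beginning 15 min after acetic acid. ED50 = dose reducing writhes 50% versus vehicle, by linear regression.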
# Mus musculus [6] = assay: Antinociceptive activity of subcutaneously administered compound in acetic acid (AA) induced writhing mice; settings: sc; outline: as §3
# Mus musculus [7] = assay: (§4) Antinociceptive activity of subcutaneously administered compound (10 mg) in phenyl-p-benzoquinone induced writhing mice
# Outline: (§5)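 Groups of five to six female CD1 mice given drug subcutaneously (10 mL kg-1) 30 min before ip phenyl-p-benzoquinone 2.5 mg kg-1. Writhes (abdominal constrictions/hind-limb extensions) counted over 2.5 min from 10 min post-PBQ. ED50, the dose giving 50% fewer writhes than vehicle, from linear regression.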
# Mus musculus [8] = assay: Antinociceptive activity of perorally administered compound (50 mg) in phenyl-p-benzoquinone induced writhing mice
# Outline: (§6)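 Female CD1 mice, groups of five to six, dosed orally by blunt intragastric needle (10 mL kg-1) 30 min before ip phenyl-p-benzoquinone 2.5 mg kg-1. Abdominal constrictions/hind-limb extensions counted over 2.5 min starting 10 min after PBQ. ED50 = dose halving writhes versus vehicle, by linear regression.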
# Mus musculus [9] = assay: Antinociceptive activity in the hot plate test (central activity) in rodents, when compound administered subcutaneously at 50 mg
# Outline: (§7)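 Male CFLP mice (Hacking and Churchill), groups of five to six, dosed sc at 10 mL kg-1 and placed on a copper surface held at 55 °C. Signs of discomfort (paw licking/shaking, jumping) were scored, with a 30-s cut-off. ED50 is the dose doubling response latency versus vehicle, estimated by parallel-line probit analysis.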
# Mus musculus [10] = species: Mus musculus; assay: Dose ratio in the presence and absence of the peripheral opioid antagonist in N-methyl-nalorphine in AA writhing mice
# Outline: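 Acetic acid (0.6%, ip) writhing in male TFW mice; N-methylnalorphine 11.5 mg kg-1 ip 20 min before subcutaneous agonist. Writhes counted 5 min from 15 min post-irritant. Dose ratio taken as the shift between parallel regression lines with and without antagonist.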
# Mus musculus [11] = assay: Antinociceptive activity of perorally administered compound in phenyl-p-benzoquinone induced writhing mice; settings: po; outline: as §6
# Mus musculus [12] = assay: Antinociceptive activity of subcutaneously administered compound in phenyl-p-benzoquinone induced writhing mice; settings: Mus musculus, sc; read-out: ED50; outline: as §5
# Rodentia sp. [13] = assay: Antinociceptive activity in the hot plate test (central activity) in rodents, when compound administered subcutaneously at; settings: sc; outline: as §7
# Mus musculus [14] = assay: as §4; outline: as §1; remark: listed apart in the source
# Mus musculus [15] = assay: Antinociceptive activity of subcutaneously administered compound (10) in phenyl-p-benzoquinone induced writhing mice; outline: as §5
# Mus musculus [16] = assay: Antinociceptive activity of subcutaneously administered compound (20 mg) in acetic acid (AA) induced writhing mice; outline: as §3
# Rodentia sp. [17] = assay: Antinociceptive activity in the hot plate test (central activity) in rodents, when compound administered subcutaneously at 100 mg
# Outline: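 Male CFLP mice, groups of five to six, placed on a copper surface held at 55 °C; latency to paw licking/shaking or jumping recorded, 30-s cut-off. Drug given subcutaneously at 10 mL kg-1. ED50 = dose doubling response latency versus vehicle, by parallel-line probit analysis.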
smiles,measurement,setting,value
CC(=O)O.CCN(CCc1ccc2ccccc2c1)C(=O)CNC(=O)[C@@H](CCCN=C(N)N)NC(=O)[C@H](Cc1ccc(O)cc1)N=C(N)N,Inhibition,Mus musculus [1],0%
same,Inhibition,Mus musculus [2],11%
CC(=O)O.CCN(CCNC(=O)[C@@H](CCCN=C(N)N)NC(=O)[C@@H](N)Cc1ccc(O)cc1)CCc1ccc([N+](=O)[O-])cc1,Inhibition,Cavia porcellus [3],25%
CC(=O)O.CCN(CCc1ccncc1)C(=O)CNC(=O)[C@@H](CCCN=C(N)N)NC(=O)[C@@H](N)Cc1ccc(O)cc1,EC50,Cavia porcellus [4],569 nM
same,Inhibition,Mus musculus [5],0%
CC(=O)O.CCN(Cc1ccc([N+](=O)[O-])cc1)C(=O)CNC(=O)[C@@H](CCCN=C(N)N)NC(=O)[C@@H](N)Cc1ccc(O)cc1,EC50,Cavia porcellus [4],9.7 nM
same,ED50,Mus musculus [6],0.02 mg/kg
same,Inhibition,Mus musculus [7],0%
same,Inhibition,Mus musculus [8],0%
same,Inhibition,Mus musculus [9],0%
same,Ratio,Mus musculus [10],2.8
CC(=O)O.CCN(CCc1ccccc1F)C(=O)CNC(=O)[C@@H](CCCN=C(N)N)NC(=O)[C@H](Cc1ccc(O)cc1)N=C(N)N,EC50,Cavia porcellus [4],24.6 nM
same,ED50,Mus musculus [11],~50 mg/kg
same,ED50,Mus musculus [6],0.17 mg/kg
same,ED50,Mus musculus [12],0.9 mg/kg
same,ED50,Rodentia sp. [13],22.2 mg/kg
same,Ratio,Mus musculus [10],9.8
CC(=O)O.CCN(CCc1ccccc1C(F)(F)F)C(=O)CNC(=O)[C@@H](CCCN=C(N)N)NC(=O)[C@H](Cc1ccc(O)cc1)N=C(N)N,EC50,Cavia porcellus [4],28.4 nM
same,Inhibition,Mus musculus [14],40%
same,Inhibition,Mus musculus [1],0%
CC(=O)O.CCN(CCc1ccccc1C(F)(F)F)C(=O)CNC(=O)[C@@H](CCCN=C(N)N)NC(=O)[C@@H](N)Cc1ccc(O)cc1,EC50,Cavia porcellus [4],72.1 nM
same,Inhibition,Mus musculus [1],0%
same,Inhibition,Mus musculus [15],33%
CC(=O)O.CCN(CCc1ccc(Cl)c(Cl)c1)C(=O)CNC(=O)[C@@H](CCCN=C(N)N)NC(=O)[C@@H](N)Cc1ccc(O)cc1,EC50,Cavia porcellus [4],12.5 nM
same,Inhibition,Mus musculus [16],0%
same,ED50,Mus musculus [12],4.7 mg/kg
same,Inhibition,Mus musculus [1],0%
same,Inhibition,Rodentia sp. [17],~100%
same,Ratio,Mus musculus [10],0.5
